Converted amounts (≈) assume the structure as drawn.
Legend:
Staphylococcus aureus [1] = assay: Antibacterial activity against Staphylococcus aureus SG 511 after 24 hrs by micro-broth dilution method; format: functional; conditions: SG 511, 24 h
Summary of the method: (§1)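 Microbroth dilution per NCCLS guidelines. Bacteria grown overnight at 37 °C in Mueller–Hinton broth. Compound solution serially diluted twofold in MHB, then wells inoculated to a final 5×10⁵ CFU/mL. Incubated 24 h at 37 °C. MIC (µg/mL) read on an automatic plate reader as the lowest dilution allowing no visible growth.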

Staphylococcus aureus [2] = assay: Antibacterial activity against methicillin-resistant Staphylococcus aureus 994/93 after 24 hrs by micro-broth dilution method; format: functional
Summary of the method: (§2)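 Broth microdilution per NCCLS in Mueller–Hinton broth. Overnight cultures grown at 37 °C. Compound serially diluted twofold, then wells inoculated to a final 5×10⁵ CFU/mL. Plates held at 37 °C for 24 h. MIC (µg/mL) read on an automatic plate reader as the lowest dilution with no visible growth.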

Staphylococcus aureus [3] = assay: Antibacterial activity against methicillin-resistant Staphylococcus aureus 134/94 after 24 hrs by microbroth dilution method; format: functional; summary of the method: as §2
Micrococcus luteus = assay: Antibacterial activity against Micrococcus luteus ATCC 10240 after 24 hrs by microbroth dilution method; format: functional; conditions: ATCC 10240, 24 h; summary of the method: as §1
Enterococcus faecalis = assay: Antibacterial activity against Enterococcus faecalis 1528 after 24 hrs by micro-broth dilution method; format: functional; summary of the method: as §1
[4] = system: Mycolicibacterium smegmatis; assay: Antimicrobial activity against Mycobacterium smegmatis SG 987 after 24 hrs by micro-broth dilution method; format: functional; summary of the method: as §1
Mycolicibacterium aurum = assay: Antimicrobial activity against Mycobacterium aurum SB 66 after 24 hrs by micro-broth dilution method; format: functional; summary of the method: as §1
Mycolicibacterium vaccae = assay: Antimicrobial activity against Mycobacterium vaccae 10670 after 24 hrs by micro-broth dilution method; format: functional; summary of the method: as §1
[5] = system: Mycolicibacterium fortuitum; assay: Antimicrobial activity against Mycobacterium fortuitum Borstel after 24 hrs by microbroth dilution method; format: functional; summary of the method: as §1
[6] = system: Mycobacterium tuberculosis; assay: Antimicrobial activity against Mycobacterium tuberculosis My 331/88 after 14 days; format: functional; conditions: 336 h
[7] = system: Mycobacterium tuberculosis; assay: Antimicrobial activity against Mycobacterium tuberculosis My 331/88 after 21 days; format: functional; conditions: 504 h
Mycobacterium avium [8] = assay: Antimicrobial activity against Mycobacterium avium My 330/88 after 14 days; format: functional; conditions: 336 h
Mycobacterium avium [9] = assay: Antimicrobial activity against Mycobacterium avium My 330/88 after 21 days; format: functional; conditions: 504 h
Mycobacterium kansasii [10] = assay: Antimicrobial activity against Mycobacterium kansasii My 235/80 after 7 days; format: functional; conditions: 168 h
Summary of the method: (§3)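 Run in Šula semisynthetic liquid medium containing bovine serum. Compounds added as DMSO solutions at final concentrations of […]. Each strain was also inoculated onto Löwenstein–Jensen medium to control inoculum sterility and growth.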

Mycobacterium kansasii [11] = assay: Antimicrobial activity against Mycobacterium kansasii My 235/80 after 14 days; format: functional; conditions: 336 h; summary of the method: as §3
Mycobacterium kansasii [12] = assay: Antimicrobial activity against Mycobacterium kansasii My 235/80 after 21 days; format: functional; conditions: 504 h; summary of the method: as §3
Mycobacterium kansasii [13] = assay: Antimicrobial activity against Mycobacterium kansasii My 6509/96 after 7 days; format: functional; conditions: 168 h; summary of the method: as §3
Mycobacterium kansasii [14] = assay: Antimicrobial activity against Mycobacterium kansasii My 6509/96 after 14 days; format: functional; conditions: 336 h; summary of the method: as §3
Mycobacterium kansasii [15] = assay: Antimicrobial activity against Mycobacterium kansasii My 6509/96 after 21 days; format: functional; conditions: 504 h; summary of the method: as §3
L929 = assay: Antiproliferative activity against mouse L929 cells after 72 hrs; format: functional; conditions: L929, 72 h
Summary of the method: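 About 10,000 adherent cells per well in RPMI 1640 with 10% heat-inactivated FBS and penicillin/streptomycin, without HEPES. Exposed to 10 concentrations for 72 h at 37 °C in humidified 5% CO₂. Monolayers fixed with glutaraldehyde, stained 15 min with 0.05% methylene blue, and eluted with 0.33 N HCl; OD read at 630 nm. GI50 derived from dose–response curves relative to control.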

K562 = assay: Antiproliferative activity against human K562 cells after 72 hrs; format: functional; conditions: K562, 72 h
Summary of the method: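 About 10,000 suspension cells per well in RPMI 1640 with 10% heat-inactivated FBS and penicillin/streptomycin, without HEPES. Exposed to 10 concentrations for 72 h at 37 °C in humidified 5% CO₂. Wells diluted 1:50 in CASYTON and counted electronically, each result the mean of three successive counts. GI50 is where the concentration–response curve crosses 50% of control cell count.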

HeLa = assay: Cytotoxicity against human HeLa cells after 72 hrs; format: functional; conditions: for CC50: Homo sapiens, HeLa, 72 h
Summary of the method: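 About 10,000 cells per well in RPMI 1640 were preincubated 48 h without compound. The 10 test concentrations were then applied onto the monolayers and incubated 72 h at 37 °C in humidified 5% CO₂. Monolayers fixed with glutaraldehyde, stained with 0.05% methylene blue, and eluted with 0.33 N HCl; optical density measured at 630 nm.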

Candida albicans [16] = assay: Antifungal activity against Candida albicans ATCC 44859 after 24 hrs; format: functional; conditions: ATCC 44859, 24 h
Summary of the method: (§4)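 Modified NCCLS M27-A broth microdilution with clinical isolates subcultured on Sabouraud dextrose agar. Suspensions diluted 1:50 in RPMI 1640 to give a final inoculum of 0.5–2.5×10³ CFU/mL for yeasts or 0.5–5×10⁴ CFU/mL for molds. The RPMI had L-glutamine, no bicarbonate, and 0.165 M MOPS to pH 7.0. Twofold dilutions from 250 to 0.49. Plates held at 35 °C, humid, without agitation. MIC is the lowest concentration giving ≥80% inhibition versus drug-free control, read at 24 and 48 h.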

Candida albicans [17] = assay: Antifungal activity against Candida albicans ATCC 44859 after 48 hrs; format: functional; conditions: ATCC 44859, 48 h; summary of the method: as §4
Candida tropicalis [18] = assay: Antifungal activity against Candida tropicalis 156 after 24 hrs; format: functional; summary of the method: as §4
Candida tropicalis [19] = assay: Antifungal activity against Candida tropicalis 156 after 48 hrs; format: functional; summary of the method: as §4
Pichia kudriavzevii [20] = assay: Antifungal activity against Candida krusei E28 after 24 hrs; format: functional; summary of the method: as §4
Pichia kudriavzevii [21] = assay: Antifungal activity against Candida krusei E28 after 48 hrs; format: functional; summary of the method: as §4
Nakaseomyces glabratus [22] = assay: Antifungal activity against Candida glabrata 20/I after 24 hrs; format: functional; summary of the method: as §4
Nakaseomyces glabratus [23] = assay: Antifungal activity against Candida glabrata 20/I after 48 hrs; format: functional; summary of the method: as §4
Trichosporon beigelii [24] = assay: Antifungal activity against Trichosporon beigelii 1188 after 24 hrs; format: functional; summary of the method: as §4
Trichosporon beigelii [25] = assay: Antifungal activity against Trichosporon beigelii 1188 after 48 hrs; format: functional; summary of the method: as §4
Aspergillus fumigatus [26] = assay: Antifungal activity against Aspergillus fumigatus 231 after 24 hrs; format: functional; summary of the method: as §4
Aspergillus fumigatus [27] = assay: Antifungal activity against Aspergillus fumigatus 231 after 48 hrs; format: functional; summary of the method: as §4
Lichtheimia corymbifera [28] = assay: Antifungal activity against Absidia corymbifera 272 after 24 hrs; format: functional; summary of the method: as §4
Lichtheimia corymbifera [29] = assay: Antifungal activity against Absidia corymbifera 272 after 48 hrs; format: functional; summary of the method: as §4
Trichophyton benhamiae [30] = assay: Antifungal activity against Trichophyton mentagrophytes 445 after 72 hrs; format: functional, Arthroderma benhamiae
Summary of the method: (§5)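 Same modified M27-A microdilution with the mold inoculum of 0.5–5×10⁴ CFU/mL. Medium was RPMI 1640 with L-glutamine, no bicarbonate, and 0.165 M MOPS at pH 7.0. Twofold dilutions from 250 to 0.49. Incubated at 35 °C in a humid atmosphere.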

Trichophyton benhamiae [31] = assay: Antifungal activity against Trichophyton mentagrophytes 445 after 120 hrs; format: functional, Arthroderma benhamiae; summary of the method: as §5

SMILES | MIC (Staphylococcus aureus [1]) [µg/mL] | MIC (Staphylococcus aureus [2]) [µg/mL] | MIC (Micrococcus luteus) [µg/mL] | MIC (Enterococcus faecalis) [µg/mL] | MIC [4] [µg/mL] | MIC (Mycolicibacterium aurum) [µg/mL] | MIC (Mycolicibacterium vaccae) [µg/mL] | MIC [5] [µg/mL] | MIC [6] [µM] | MIC [7] [µM] | MIC (Mycobacterium avium [8]) [µM] | MIC (Mycobacterium avium [9]) [µM] | MIC (Mycobacterium kansasii [10]) [µM] | MIC (Mycobacterium kansasii [11]) [µM] | MIC (Mycobacterium kansasii [12]) [µM] | MIC (Mycobacterium kansasii [13]) [µM] | MIC (Mycobacterium kansasii [14]) [µM] | MIC (Mycobacterium kansasii [15]) [µM] | GI50 (L929) [µg/mL] | GI50 (K562) [µg/mL] | also measured
c1ccc(CSc2ccncc2)cc1 | 100 (≈ 497 µM) | 100 (≈ 497 µM) | 100 (≈ 497 µM) | 100 (≈ 497 µM) | 100 (≈ 497 µM) | 25 (≈ 124 µM) | 50 (≈ 248 µM) | 50 (≈ 248 µM) | 125 (≈ 25.2 µg/mL) | 125 (≈ 25.2 µg/mL) | 125 (≈ 25.2 µg/mL) | 125 (≈ 25.2 µg/mL) | 62.5 (≈ 12.6 µg/mL) | 125 (≈ 25.2 µg/mL) | 125 (≈ 25.2 µg/mL) | 62.5 (≈ 12.6 µg/mL) | 125 (≈ 25.2 µg/mL) | 125 (≈ 25.2 µg/mL) | 34.3 (≈ 170 µM) | > 50 | MIC (Staphylococcus aureus [3]): > 100 µg/mL; CC10 (HeLa): 14 µg/mL (≈ 69.6 µM); CC50 (HeLa): 23.6 µg/mL (≈ 117 µM)
O=C(O)c1cn(C2CC2)c2cc(N3CCNCC3)c(F)cc2c1=O [CIPROFLOXACIN] | 0.2 (≈ 0.604 µM) | > 100 | 12.5 (≈ 37.7 µM) | 0.8 (≈ 2.41 µM) | 0.78 (≈ 2.35 µM) | 0.1 (≈ 0.302 µM) | 0.78 (≈ 2.35 µM) | 0.4 (≈ 1.21 µM) | – | – | – | – | – | – | – | – | – | – | – | – | –
c1ccc(CSc2nnnn2-c2ccccc2)cc1 | – | – | – | – | – | – | – | – | 16 (≈ 4.29 µg/mL) | 62.5 (≈ 16.8 µg/mL) | 32 (≈ 8.59 µg/mL) | 125 (≈ 33.5 µg/mL) | 16 (≈ 4.29 µg/mL) | 32 (≈ 8.59 µg/mL) | 125 (≈ 33.5 µg/mL) | 16 (≈ 4.29 µg/mL) | 32 (≈ 8.59 µg/mL) | 125 (≈ 33.5 µg/mL) | 22.5 (≈ 83.8 µM) | 36.1 (≈ 135 µM) | MIC (Candida albicans [16]): > 250 µM; MIC (Candida albicans [17]): > 250 µM; MIC (Candida tropicalis [18]): > 250 µM; MIC (Candida tropicalis [19]): > 250 µM; MIC (Pichia kudriavzevii [20]): > 250 µM; MIC (Pichia kudriavzevii [21]): > 250 µM; MIC (Nakaseomyces glabratus [22]): > 250 µM; MIC (Nakaseomyces glabratus [23]): > 250 µM; MIC (Trichosporon beigelii [24]): > 250 µM; MIC (Trichosporon beigelii [25]): > 250 µM; MIC (Aspergillus fumigatus [26]): > 250 µM; MIC (Aspergillus fumigatus [27]): > 250 µM; MIC (Lichtheimia corymbifera [28]): > 250 µM; MIC (Lichtheimia corymbifera [29]): > 250 µM; MIC (Trichophyton benhamiae [30]): 31.3 µM (≈ 8.4 µg/mL); MIC (Trichophyton benhamiae [31]): 62.5 µM (≈ 16.8 µg/mL); CC10 (HeLa): 8.7 µg/mL (≈ 32.4 µM); CC50 (HeLa): 41.6 µg/mL (≈ 155 µM)
Cc1ccc(CSc2cc[n+](CCCCCCCOc3ccc4c(c3)CC[C@@H]3[C@@H]4CC[C@]4(C)C(=O)CC[C@@H]34)cc2)cc1.[Br-] | 1.56 | 3.12 | 0.8 | 3.12 | 6.25 | 3.12 | 1.56 | 6.25 | 4 | 8 | 8 | 8 | 16 | 16 | 16 | 16 | 16 | 16 | 3.5 | 13.1 | MIC (Staphylococcus aureus [3]): 3.12 µg/mL; MIC (Candida albicans [17]): 3.9 µM; MIC (Pichia kudriavzevii [21]): 7.8 µM; MIC (Nakaseomyces glabratus [23]): 7.8 µM; MIC (Trichosporon beigelii [25]): 7.8 µM; MIC (Lichtheimia corymbifera [29]): 15.6 µM; MIC (Trichophyton benhamiae [31]): 7.8 µM; CC10 (HeLa): 1 µg/mL; CC50 (HeLa): 1.9 µg/mL
Cc1ccc(CSc2ccncc2)cc1 | 50 (≈ 232 µM) | 100 (≈ 464 µM) | 100 (≈ 464 µM) | 100 (≈ 464 µM) | 50 (≈ 232 µM) | 25 (≈ 116 µM) | 25 (≈ 116 µM) | 12.5 (≈ 58.1 µM) | 62.5 (≈ 13.5 µg/mL) | 62.5 (≈ 13.5 µg/mL) | 62.5 (≈ 13.5 µg/mL) | 125 (≈ 26.9 µg/mL) | 32 (≈ 6.89 µg/mL) | 62.5 (≈ 13.5 µg/mL) | 125 (≈ 26.9 µg/mL) | 32 (≈ 6.89 µg/mL) | 62.5 (≈ 13.5 µg/mL) | 125 (≈ 26.9 µg/mL) | 24.3 (≈ 113 µM) | 37.5 (≈ 174 µM) | MIC (Staphylococcus aureus [3]): 100 µg/mL (≈ 464 µM); CC10 (HeLa): 13.3 µg/mL (≈ 61.8 µM); CC50 (HeLa): 21.4 µg/mL (≈ 99.4 µM)

— ChEMBL document CHEMBL1143019, “Hybrid molecules of estrone: new compounds with potential antibacterial, antifungal, and antiproliferative activities” (2007)
